Assay results: ChEMBL document CHEMBL1156416, “Influence of high mutation rates on the mechanisms and dynamics of in vitro and in vivo resistance development to single or combined antipseudomonal agents” (Antimicrob Agents Chemother, 2007)
In brackets after ≈: the same amount, converted by molar mass. Activity calls are given as the source filed them. The rule behind the calls is not given here.

Key:
Pseudomonas aeruginosa [1] = test: Antibacterial activity against Pseudomonas aeruginosa PAO1 by Etest; type: functional
Procedure, shortened: (§1)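 Etest strips were applied on Mueller-Hinton agar following the manufacturer's recommendations. For PAOΔmutS, the MIC read was that of the main population, ignoring resistant colonies growing within the inhibition ellipse.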

Pseudomonas aeruginosa [2] = test: Antibacterial activity against Pseudomonas aeruginosa PAOdeltamutS by Etest; type: functional; procedure, shortened: as §1
Pseudomonas aeruginosa [3] = test: Antibacterial activity against Pseudomonas aeruginosa PAOdeltamutS infected in C57BL/6J mouse assessed as lung bacterial count at 10 mg/kg, ip administered every 6 hrs; type: functional, organism-based; parameters: dose 10 mg/kg
[4] = fAUC (0 to 24 hrs)/MIC ratio in Pseudomonas aeruginosa PAO1 infected C57BL/6J mouse at 10 mg/kg, ip administered every 6 hrs; type: functional; conditions: route intraperitoneal
Pseudomonas aeruginosa [5] = test: Antibacterial activity against Pseudomonas aeruginosa PAO1 infected in C57BL/6J mouse assessed as lung bacterial count at 10 mg/kg, ip administered every 6 hrs; type: functional, organism-based; parameters: dose 10 mg/kg
Mus musculus [6] = test: fAUC (0 to 24 hrs) in Pseudomonas aeruginosa PAO1 infected C57BL/6J mouse at 10 mg/kg, ip administered every 6 hrs; type: ADME, organism-based; parameters: dose 10 mg/kg, route intraperitoneal; conditions: in vivo
Pseudomonas aeruginosa [7] = test: Antibacterial activity against Pseudomonas aeruginosa PAOdeltamutS infected in C57BL/6J mouse assessed as mortality at 10 mg/kg, ip administered every 6 hrs; type: functional; conditions: route intraperitoneal
[8] = fCmax/MIC ratio in Pseudomonas aeruginosa PAO1 infected C57BL/6J mouse at 10 mg/kg, ip administered every 6 hrs; type: functional; conditions: route intraperitoneal
[9] = fAUC (0 to 24 hrs)/MIC ratio in Pseudomonas aeruginosa PAOdeltamutS infected C57BL/6J mouse at 10 mg/kg, ip administered every 6 hrs; type: functional; conditions: route intraperitoneal
Pseudomonas aeruginosa [10] = test: Antibacterial activity against Pseudomonas aeruginosa PAO1 infected in C57BL/6J mouse assessed as mortality at 10 mg/kg, ip administered every 6 hrs; type: functional; conditions: route intraperitoneal
[11] = Half life of free unbound fraction in Pseudomonas aeruginosa PAO1 infected C57BL/6J mouse at 10 mg/kg, ip administered every 6 hrs; type: ADME, organism-based; parameters: dose 10 mg/kg, route intraperitoneal; conditions: in vivo, read-out: t1/2 unbound fraction (converted)
Mus musculus [12] = test: fCmax in Pseudomonas aeruginosa PAO1 infected C57BL/6J mouse at 10 mg/kg, ip administered every 6 hrs; type: ADME, organism-based; parameters: dose 10 mg/kg, route intraperitoneal; conditions: in vivo
[13] = fCmax/MIC ratio in Pseudomonas aeruginosa PAOdeltamutS infected C57BL/6J mouse at 10 mg/kg, ip administered every 6 hrs; type: functional; conditions: route intraperitoneal
Pseudomonas aeruginosa [14] = test: Antibacterial activity against Pseudomonas aeruginosa PAO1 infected in C57BL/6J mouse assessed as mortality at 20 mg/kg, ip administered every 6 hrs; type: functional; conditions: route intraperitoneal
Pseudomonas aeruginosa [15] = test: Antibacterial activity against Pseudomonas aeruginosa PAOdeltamutS infected in C57BL/6J mouse assessed as mortality at 20 mg/kg, ip administered every 6 hrs; type: functional; conditions: route intraperitoneal
Pseudomonas aeruginosa [16] = test: Antibacterial activity against Pseudomonas aeruginosa PAO1 infected in C57BL/6J mouse assessed as lung bacterial count at 70 mg/kg, ip administered every 3 hrs; type: functional, organism-based; parameters: dose 70 mg/kg
Procedure, shortened: (§2)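 Female C57BL/6J mice (20–25 g) were anesthetized with ketamine/xylazine ip. They were inoculated transtracheally with about 2 × 10⁴ cells embedded in agarose beads. Ceftazidime 70 mg/kg every 3 h (or sterile water placebo) started 24 h after inoculation and ran for 3 days, 30 mice per group in two experiments. Lungs were taken 24 h after treatment ended, homogenized in saline, diluted 1/10 serially and plated on MHA; median counts were reported.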

Pseudomonas aeruginosa [17] = test: Antibacterial activity against Pseudomonas aeruginosa PAOdeltamutS infected in C57BL/6J mouse assessed as lung bacterial count at 70 mg/kg, ip administered every 3 hrs; type: functional, organism-based; parameters: dose 70 mg/kg; procedure, shortened: as §2
Mus musculus [18] = test: fCmax in Pseudomonas aeruginosa PAO1 infected C57BL/6J mouse at 70 mg/kg, ip administered every 3 hrs; type: ADME, organism-based; parameters: dose 70 mg/kg, route intraperitoneal; conditions: in vivo
Pseudomonas aeruginosa [19] = test: Antibacterial activity against Pseudomonas aeruginosa PAO1 infected in C57BL/6J mouse assessed as mortality at 70 mg/kg, ip administered every 3 hrs; type: functional; conditions: route intraperitoneal
Procedure, shortened: (§3)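 Female C57BL/6J mice (20–25 g) were infected transtracheally under ketamine/xylazine with about 2 × 10⁴ agarose-bead-embedded cells. Beginning 24 h later, they received ceftazidime 70 mg/kg every 3 h or a sterile water placebo for 3 days. There were 30 mice per group from two independent experiments of 15. Mortality was recorded as the percentage of animals per group.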

[20] = fCmax/MIC ratio in Pseudomonas aeruginosa PAO1 infected C57BL/6J mouse at 70 mg/kg, ip administered every 3 hrs; type: functional; conditions: route intraperitoneal
[21] = fAUC (0 to 24 hrs)/MIC ratio in Pseudomonas aeruginosa PAO1 infected C57BL/6J mouse at 70 mg/kg, ip administered every 3 hrs; type: functional; conditions: route intraperitoneal
[22] = fCmax/MIC ratio in Pseudomonas aeruginosa PAOdeltamutS infected C57BL/6J mouse at 70 mg/kg, ip administered every 3 hrs; type: functional; conditions: route intraperitoneal
[23] = Half life of free unbound fraction in Pseudomonas aeruginosa PAO1 infected C57BL/6J mouse at 70 mg/kg, ip administered every 3 hrs; type: ADME, organism-based; parameters: dose 70 mg/kg, route intraperitoneal; conditions: in vivo, read-out: t1/2 unbound fraction (converted)
Pseudomonas aeruginosa [24] = test: Antibacterial activity against Pseudomonas aeruginosa PAOdeltamutS infected in C57BL/6J mouse assessed as mortality at 70 mg/kg, ip administered every 3 hrs; type: functional; conditions: route intraperitoneal; procedure, shortened: as §3
Pseudomonas aeruginosa [25] = test: f%T>MIC in Pseudomonas aeruginosa PAO1 infected C57BL/6J mouse at 70 mg/kg, ip administered every 3 hrs; type: functional; conditions: route intraperitoneal
Mus musculus [26] = test: fAUC (0 to 24 hrs) in Pseudomonas aeruginosa PAO1 infected C57BL/6J mouse at 70 mg/kg, ip administered every 3 hrs; type: ADME, organism-based; parameters: dose 70 mg/kg, route intraperitoneal; conditions: in vivo
[27] = fAUC (0 to 24 hrs)/MIC ratio in Pseudomonas aeruginosa PAOdeltamutS infected C57BL/6J mouse at 70 mg/kg, ip administered every 3 hrs; type: functional; conditions: route intraperitoneal

CN(C)[C@@H]1C(O)=C(C(N)=O)C(=O)[C@@]2(O)C(O)=C3C(=O)c4c(O)cccc4[C@@](C)(O)[C@H]3C[C@@H]12 [TETRACYCLINE]
MIC (Pseudomonas aeruginosa [1]): 24 mg/L (≈ 54 µM)
MIC (Pseudomonas aeruginosa [2]): 24 mg/L (≈ 54 µM)

O=C(N[C@H](CO)[C@H](O)c1ccc([N+](=O)[O-])cc1)C(Cl)Cl [CHLORAMPHENICOL]
MIC (Pseudomonas aeruginosa [1]): 32 mg/L (≈ 99 µM)
MIC (Pseudomonas aeruginosa [2]): 32 mg/L (≈ 99 µM)

NC[C@H]1O[C@H](O[C@H]2[C@H](O)[C@@H](O[C@H]3O[C@H](CO)[C@@H](O)[C@H](N)[C@H]3O)[C@H](N)C[C@@H]2N)[C@H](N)C[C@@H]1O [TOBRAMYCIN]
f %t > MIC (Pseudomonas aeruginosa [3]): Active
fAUC/MIC [4]: 43
f %t > MIC (Pseudomonas aeruginosa [5]): Active
fAUC (Mus musculus [6]): 42.96 µg·h/mL
MIC (Pseudomonas aeruginosa [1]): 1 mg/L (≈ 2.14 µM)
mortality at 10 mg/kg (Pseudomonas aeruginosa [7]): 60%
fc max/MIC [8]: 19
fAUC/MIC [9]: 43
MIC (Pseudomonas aeruginosa [2]): 1 mg/L (≈ 2.14 µM)
mortality at 10 mg/kg (Pseudomonas aeruginosa [10]): 66.7%
half-life [11]: 33 min
fc max (Mus musculus [12]): 19.07 mg/L
fc max/MIC [13]: 19

O=C(O)c1cn(C2CC2)c2cc(N3CCNCC3)c(F)cc2c1=O [CIPROFLOXACIN]
MIC (Pseudomonas aeruginosa [2]): 0.12 mg/L (≈ 0.362 µM)
mortality at 20 mg/kg (Pseudomonas aeruginosa [14]): 26.7%
mortality at 20 mg/kg (Pseudomonas aeruginosa [15]): 26.7%

C[C@@H](O)[C@H]1C(=O)N2C(C(=O)O)=C(SCCNC=N)C[C@H]12 [IMIPENEM ANHYDROUS]
MIC (Pseudomonas aeruginosa [1]): 1.5 mg/L (≈ 5.01 µM)
MIC (Pseudomonas aeruginosa [2]): 1.5 mg/L (≈ 5.01 µM)

CO/N=C(\C(=O)N[C@@H]1C(=O)N2C(C(=O)[O-])=C(C[N+]3(C)CCCC3)CS[C@H]12)c1csc(N)n1
MIC (Pseudomonas aeruginosa [1]): 1 mg/L (≈ 2.08 µM)
MIC (Pseudomonas aeruginosa [2]): 1 mg/L (≈ 2.08 µM)

CC(C)(O/N=C(\C(=O)N[C@@H]1C(=O)N2C(C(=O)[O-])=C(C[n+]3ccccc3)CS[C@H]12)c1csc(N)n1)C(=O)O [CEFTAZIDIME]
Activity (Pseudomonas aeruginosa [16]): Active
Activity (Pseudomonas aeruginosa [17]): Active
fc max (Mus musculus [18]): 183.1 mg/L
mortality at 70 mg/kg (Pseudomonas aeruginosa [19]): 56.7%
fc max [20]: 183
MIC (Pseudomonas aeruginosa [1]): 1 mg/L (≈ 1.83 µM)
fAUC/MIC [21]: 594
fc max [22]: 183
MIC (Pseudomonas aeruginosa [2]): 1 mg/L (≈ 1.83 µM)
half-life [23]: 24 min
mortality at 70 mg/kg (Pseudomonas aeruginosa [24]): 43.3%
f %t > MIC (Pseudomonas aeruginosa [25]): 54%
fAUC (Mus musculus [26]): 593.6 µg·h/mL
fAUC/MIC [27]: 594

C[C@H]1[C@H](NC(=O)/C(=N\OC(C)(C)C(=O)O)c2csc(N)n2)C(=O)N1S(=O)(=O)O [AZTREONAM]
MIC (Pseudomonas aeruginosa [1]): 1.5 mg/L (≈ 3.44 µM)
MIC (Pseudomonas aeruginosa [2]): 1.5 mg/L (≈ 3.44 µM)

C[C@@H](O)[C@H]1C(=O)N2C(C(=O)O)=C(S[C@@H]3CN[C@H](C(=O)N(C)C)C3)[C@H](C)[C@H]12 [MEROPENEM]
MIC (Pseudomonas aeruginosa [1]): 0.5 mg/L (≈ 1.3 µM)
MIC (Pseudomonas aeruginosa [2]): 0.75 mg/L (≈ 1.96 µM)
